Screening data (PubChem)
Rtt109 Vps75: inhibitors of C. albicans Rtt109/Vps75 HAT, primary screen, biochemical, ThioGlo CoA-SH fluorescence, plate reader | Histone acetyltransferase RTT109 (Candida albicans (strain SC5314 / ATCC MYA-2876)), … | purified Rtt109/Vps75, 4 h | inhibition, % at 34.9 µM | 330,000 compounds, 0.16% hits | AID 540336, 2011;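 active = inhibition of at least 50% in every replicate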
Efflux pump inh: inhibitors of Candida efflux pumps in yeast, primary screen, S. cerevisiae, Nile Red, multiplex; inhibition, % at 10 µM; 330,000 compounds, 0.44% hits; S. cerevisiae Candida pump triplex;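 active = plate passing quality check with inhibition over a set limit, or well fluorescence over plate mean plus 4 SD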;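 note: Nile Red retained in pooled yeast measured as flow cytometry median fluorescence; 0% = buffer negative control and 100% = Enniatin B positive control; higher means more Nile Red kept so more efflux inhibition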
ASAP1 inh: inhibitors of human ASAP1 ArfGAP activity, primary screen, biochemical, fluorescence polarization; Arf-GAP with SH3 domain, ANK repeat and PH domain-containing protein 1 (Homo sapiens), …; ASAP1-stimulated ARF1 GTP hydrolysis, GDP FP detection; inhibition, % at 16.5 µM; 360,000 compounds, 0.19% hits; AID 624377, 2012; in the data active = inhibition above about 25%;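 note: 0% = vehicle with enzyme and substrate and 100% = no enzyme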
Target sequence (Q9ULH1 325-724 limits assumed): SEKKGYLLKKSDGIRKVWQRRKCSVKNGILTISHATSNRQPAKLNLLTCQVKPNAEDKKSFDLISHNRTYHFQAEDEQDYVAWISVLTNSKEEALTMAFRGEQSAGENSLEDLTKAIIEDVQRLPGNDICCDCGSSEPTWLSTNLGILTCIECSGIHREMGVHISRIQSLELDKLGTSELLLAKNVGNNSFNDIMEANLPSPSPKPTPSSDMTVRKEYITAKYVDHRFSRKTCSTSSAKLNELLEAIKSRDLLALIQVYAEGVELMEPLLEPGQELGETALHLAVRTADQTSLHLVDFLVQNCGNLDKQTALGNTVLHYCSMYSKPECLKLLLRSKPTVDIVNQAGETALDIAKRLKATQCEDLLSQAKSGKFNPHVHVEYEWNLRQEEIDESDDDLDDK
ARFGAP1 inh: inhibitors of rat ARFGAP1 GAP activity, primary screen, biochemical, fluorescence polarization, GDP tracer; AID 651572, 2012; inhibition, % at 16.5 µM; 360,000 compounds, 0.26% hits; Arfgap1-stimulated ARF1 GTP hydrolysis, GDP FP detection;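 active = inhibition above a per-plate limit, mean inhibition of low control wells plus 3 SD, cut at about 25% in these data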;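 note: 0% = DMSO wells with enzyme and 100% = wells lacking Arfgap1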
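System: truncated rat Arfgap1 GAP domain / Medium: HEPES-based buffer, pH 7.5 / Also added: N-terminally truncated human ARF1-GTP substrate / Incubation: enzyme reaction 120 min at 25 °C after 20 min preincubation / Measured by: FP of antibody-bound GDP Alexa 633 tracer, ex 620/em 688 nm / Replicates: singlicate, each compound tested once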
FGF22 binding: binders of human FGF22 protein, primary screen, FGF22 synaptogenesis inhibitor project, biophysical, thermal shift, single point. Fibroblast growth factor 22 (Homo sapiens), Q9HCT0. recombinant FGF22 thermal shift, SYPRO orange fluorescence; percent of sucrose octasulfate shift, DMSO zero. 340,000 compounds, 1.5% hits. AID 651658, 2012. activity (Tm shift, normalised), % at 9.99 µM;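 active = mean Tm shift, scaled 0 neutral to 100 positive control, at about 1.3% or above, every replicate too, limit read from the data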
Target sequence (Q9HCT0 whole entry, looked up): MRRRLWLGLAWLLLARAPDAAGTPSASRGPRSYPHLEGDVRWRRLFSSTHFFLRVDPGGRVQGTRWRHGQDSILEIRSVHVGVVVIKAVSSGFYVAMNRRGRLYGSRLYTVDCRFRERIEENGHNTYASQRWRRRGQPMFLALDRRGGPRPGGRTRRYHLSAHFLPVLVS
* marks the source's active call; other numbers are inactive results; · = no result given; ! = not confirmed by another sample. Sampled rows, rich in hits. Any-hit rate of the full collection: about 1.9%.

SMILES	Rtt109 Vps75	Efflux pump inh	ASAP1 inh	ARFGAP1 inh	FGF22 binding
CCc1ccc2nc(N(CCCN(C)C)C(=O)c3ccc(S(=O)(=O)N4CCCc5ccccc54)cc3)sc2c1	4	0	2	-4	0
COc1ccc(-c2csc(NC(=O)COc3ccc(N(C)S(=O)(=O)c4ccc(C)cc4)cc3)n2)cc1	-3	0	1	-7	·
COc1cc(CN2CCC(n3nccc3NC(=O)C3CCOC3)CC2)ccc1F (configuration not stated)	3	0	-7	3	0
Cc1ccc(Cn2cc(CN3CC(N4CCCCC4)CS3(=O)=O)nn2)cc1 (configuration not stated)	·	·	1	-15	0
COc1cc(C=C(c2nc3ccccc3s2)c2nc3ccccc3s2)ccc1O	1	0	14	5	0
CCc1c(C)sc2nc3c(C(=O)N4CCOCC4)cc(C(=O)c4ccccc4O)cn3c(=O)c12	8	0	-12	-4	43*
COC(=O)[C@]1(Cc2ccccc2)N[C@H](CN(C)C(=O)NC(C)C)[C@@H]2C(=O)N(Cc3ccccc3)C(=O)[C@@H]21	2	0	-2	6	1
O=c1cc[nH]c2cc(Cl)ccc12	1	0	19	6	0
CC1(C)C2CC=C(/C=N/NC(=O)c3ccccc3Br)C1C2 (configuration not stated)	·	0	3	2	43*
C#CCOCCOCCOCCNc1nc(N2CCN(C(=O)[C@H](CCCCN)n3cc(CN)nn3)CC2)nc(N2CCN(C(=O)[C@H](CCC(=O)O)n3cc([C@@H](N)CCCCN)nn3)CC2)n1	23	0	14	-4	0
Cc1noc(C)c1C(=O)OCC(=O)Nc1cccc(S(N)(=O)=O)c1	·	0	6	8	43*
CCc1nc(N=C(N)N)nc2ccccc12	·	0	-7	-7	43*
Cc1cc(=O)oc2cc(OC(C)C(=O)N3CCCc4ccccc43)ccc12 (configuration not stated)	-5	0	0	1	·
Nc1nc2ccccc2n1C(=O)c1ccccc1	-11	0	-14	2	43*
Cc1ccc(OCC(=O)NNC(=O)C(C)Sc2ncnc3sc(C)c(C)c23)cc1 (configuration not stated)	-2	0	-5	-15	·
O=C1c2[nH]nc(-c3ccccc3)c2C(c2ccccc2)N1c1ccccc1 (configuration not stated)	·	·	4	9	43*
C#CCn1cc(/C=N/NC(=O)COc2cccc3cccnc23)c2ccccc21	1	0	20	7	·
O=C(NCc1ccccc1)C(c1ccccc1)N(C(=O)c1csnn1)c1ccccc1 (configuration not stated)	2	0	1	-12	43*
CCOc1ccc(NC(=O)c2sc(NC(C)=O)c(C(=O)OC)c2C)cc1	4	0	-14	-3	43*
COc1ccc2nc(N/C(N)=N/C(=S)Nc3ccccc3)nc(C)c2c1	3	0	-2	5	4.1*
O=C(OCC(=O)N1CCC(Cc2ccccc2)CC1)c1ccccc1O	-7	0	8	-11	43*
CC(=O)Nc1ccc(C(=O)OCC(=O)NCc2ccc3c(c2)OCO3)cc1	-1	0	16	9	43*
Cc1ccc(S(=O)(=O)N2CCC3(CC2)CC(=O)c2ccccc2O3)cc1	11	0	3	5	0
COc1ccc(OCc2cc(C(=O)NCC3CCOCC3)no2)c(Cl)c1	-7	0	5	0	-1
CCC(Cc1ccccc1)NC(=O)Cn1ncc2ccsc2c1=O (configuration not stated)	8	0	-4	2	0
SMILES	Rtt109 Vps75	Efflux pump inh	ASAP1 inh	ARFGAP1 inh	FGF22 binding
N/C(=N\NC(=O)c1ccc(F)cc1)c1cc2ccccc2oc1=O	1	0	5	-3	43*
CSc1c(SCc2ccccc2)cnn(-c2ccccc2)c1=O	58*	0	-8	5	·
CCOC(=O)c1ccc2nc(NC(C)=O)sc2c1	-2	0	-4	-11	43*
C/C(=N\NC(=O)c1cccc(F)c1)c1cccc(NC(=O)c2ccc(F)cc2)c1	-5	0	-5	5	43*
Cn1c(=O)n(C/C=C/c2ccccc2)c(=O)c2c1nc1n2CCCN1Cc1ccccc1	5	0	5	2	·
CCc1ccccc1NC(=O)Nc1cc(F)ccc1F	·	0	8	9	0
CCOC(=O)c1cccc(NC(=O)Nc2ccc(OCC)cc2)c1	-13	0	3	10	43*
Cc1ccc(C(=O)COC(=O)c2cnccn2)cc1	4	0	-1	-5	·
CNC[C@@H]1Oc2c(NS(=O)(=O)c3ccc(Cl)cc3)cccc2C(=O)N([C@H](C)CO)C[C@H]1C	·	·	·	·	0
Cc1nonc1CN(C)C(=O)c1ccc(OC2CCN(C(=O)c3cccnc3)CC2)cc1	4	0	-5	-9	44*
CCN(c1ccccc1)S(=O)(=O)c1ccc(OC)c(NC(=O)c2ccccc2OC)c1	-1	·	-3	-17	0
c1ccc(-c2nccc(-c3ccc(-n4cnc5ccccc54)cc3)n2)cc1	5	0	4	8	·
CC(=O)c1cn(Cc2ccccc2)c(=O)[nH]c1=O	-4	0	-10	6	43*
Cc1cccc(NC(=O)C2CCN(S(=O)(=O)c3ccc4c(c3)OCCCO4)CC2)n1	6	0	6	0	0
O=C1OC[C@@H]2CCCN2C(=O)[C@@H](CC(=O)N(CCO)Cc2ccccc2)C/C=C\C[C@@H]1Cc1ccc(F)cc1	-2	0	-4	2	44*
COc1ccccc1CNc1nc(NCc2ccccc2OC)c2sccc2n1	·	·	-12	4	0
